From ChEMBL document CHEMBL1129572, “Synthesis and pharmacological properties of novel 8-substituted imidazobenzodiazepines: high-affinity, selective probes for alpha 5-containing GABAA receptors” (J Med Chem, 1996)

What was measured:
[1] = target: T1, GABA-A receptor; alpha-1/beta-2/gamma-2 (Homo sapiens, UniProt P14867+P18507+P47870); assay: Binding affinity for human GABA-A receptor alpha-1-beta-2-gamma-2 expressed in L(tk-) cell membranes
T1 sequence (P14867 whole entry): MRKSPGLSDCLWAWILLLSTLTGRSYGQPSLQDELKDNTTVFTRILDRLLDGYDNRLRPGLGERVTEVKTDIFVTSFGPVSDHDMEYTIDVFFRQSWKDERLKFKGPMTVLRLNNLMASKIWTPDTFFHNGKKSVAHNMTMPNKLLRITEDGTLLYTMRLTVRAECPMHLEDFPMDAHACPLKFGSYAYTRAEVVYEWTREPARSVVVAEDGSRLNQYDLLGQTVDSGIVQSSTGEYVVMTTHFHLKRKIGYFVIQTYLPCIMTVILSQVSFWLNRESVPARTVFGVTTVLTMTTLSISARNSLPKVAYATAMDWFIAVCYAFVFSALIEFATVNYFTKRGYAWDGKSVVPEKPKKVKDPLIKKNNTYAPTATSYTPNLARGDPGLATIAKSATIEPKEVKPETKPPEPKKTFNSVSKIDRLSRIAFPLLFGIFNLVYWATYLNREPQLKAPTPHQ
T1 sequence (P47870 whole entry): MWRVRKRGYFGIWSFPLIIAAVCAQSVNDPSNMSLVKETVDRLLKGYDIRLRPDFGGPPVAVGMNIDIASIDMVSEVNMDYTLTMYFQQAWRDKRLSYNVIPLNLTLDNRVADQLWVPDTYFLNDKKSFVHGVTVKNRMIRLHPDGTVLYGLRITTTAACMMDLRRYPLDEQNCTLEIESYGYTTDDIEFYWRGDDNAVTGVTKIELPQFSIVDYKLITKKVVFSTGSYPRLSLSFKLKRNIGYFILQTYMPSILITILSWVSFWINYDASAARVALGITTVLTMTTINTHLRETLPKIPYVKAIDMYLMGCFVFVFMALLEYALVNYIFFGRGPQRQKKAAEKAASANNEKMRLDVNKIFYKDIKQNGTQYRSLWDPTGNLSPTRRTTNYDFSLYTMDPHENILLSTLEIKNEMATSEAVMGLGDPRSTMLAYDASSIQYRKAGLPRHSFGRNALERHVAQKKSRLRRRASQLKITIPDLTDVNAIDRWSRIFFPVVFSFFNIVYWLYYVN
T1 sequence (P18507 whole entry): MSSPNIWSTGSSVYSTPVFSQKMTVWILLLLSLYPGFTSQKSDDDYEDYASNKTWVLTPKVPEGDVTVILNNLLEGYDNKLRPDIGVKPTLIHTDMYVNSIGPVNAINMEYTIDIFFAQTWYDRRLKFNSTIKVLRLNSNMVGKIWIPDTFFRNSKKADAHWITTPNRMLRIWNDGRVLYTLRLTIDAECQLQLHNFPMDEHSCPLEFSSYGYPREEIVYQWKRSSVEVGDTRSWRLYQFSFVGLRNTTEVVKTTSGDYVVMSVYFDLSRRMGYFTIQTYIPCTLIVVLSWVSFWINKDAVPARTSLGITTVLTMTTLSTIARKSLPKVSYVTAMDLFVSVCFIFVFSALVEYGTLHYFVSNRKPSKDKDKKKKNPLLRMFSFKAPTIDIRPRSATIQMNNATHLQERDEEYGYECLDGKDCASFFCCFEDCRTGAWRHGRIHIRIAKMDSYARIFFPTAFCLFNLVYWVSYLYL

[2] = target: GABA A receptor alpha-6/beta-2/gamma-2 (Homo sapiens, UniProt P18507+P47870+Q16445); assay: Binding affinity for human GABA-A receptor alpha-6-beta-2-gamma-2 expressed in L(tk-) cell membranes
GABA A receptor alpha-6/beta-2/gamma-2, sequence (Q16445 whole entry, one chain of several): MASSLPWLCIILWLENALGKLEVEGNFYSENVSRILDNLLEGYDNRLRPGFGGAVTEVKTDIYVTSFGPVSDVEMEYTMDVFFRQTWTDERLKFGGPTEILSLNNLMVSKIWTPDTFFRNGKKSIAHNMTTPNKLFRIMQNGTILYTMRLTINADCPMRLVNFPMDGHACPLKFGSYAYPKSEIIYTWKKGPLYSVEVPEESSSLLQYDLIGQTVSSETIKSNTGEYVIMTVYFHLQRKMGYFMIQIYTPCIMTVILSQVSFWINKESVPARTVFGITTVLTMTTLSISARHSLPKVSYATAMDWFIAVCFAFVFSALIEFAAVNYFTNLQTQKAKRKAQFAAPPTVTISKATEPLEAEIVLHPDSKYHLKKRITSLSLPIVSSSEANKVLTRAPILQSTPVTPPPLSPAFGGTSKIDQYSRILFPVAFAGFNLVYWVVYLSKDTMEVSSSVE

[3] = target: T2, GABA A receptor alpha-3/beta-2/gamma-2 (Homo sapiens, UniProt P18507+P34903+P47870); assay: Binding affinity for human GABA-A receptor alpha-3-beta-2-gamma-2 expressed in L(tk-) cell membranes
T2 sequence (P47870 whole entry): T1 sequence (P47870 whole entry)
T2 sequence (P18507 whole entry): T1 sequence (P18507 whole entry)
T2 sequence (P34903 whole entry): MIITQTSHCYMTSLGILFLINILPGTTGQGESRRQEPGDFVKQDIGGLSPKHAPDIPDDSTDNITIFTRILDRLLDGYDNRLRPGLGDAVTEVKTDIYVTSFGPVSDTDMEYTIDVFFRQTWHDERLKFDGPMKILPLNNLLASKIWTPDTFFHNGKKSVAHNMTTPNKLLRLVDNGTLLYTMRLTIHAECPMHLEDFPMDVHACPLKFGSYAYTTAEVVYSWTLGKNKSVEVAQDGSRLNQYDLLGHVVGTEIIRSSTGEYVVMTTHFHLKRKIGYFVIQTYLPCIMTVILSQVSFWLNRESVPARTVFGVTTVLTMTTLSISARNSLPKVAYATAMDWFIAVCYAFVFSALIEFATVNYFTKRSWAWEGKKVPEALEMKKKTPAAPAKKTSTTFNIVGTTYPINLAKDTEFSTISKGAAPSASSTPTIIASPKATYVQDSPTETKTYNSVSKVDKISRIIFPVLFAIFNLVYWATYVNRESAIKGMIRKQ

[4] = Binding affinity for human GABA-A receptor alpha-5--beta-2-gamma-2 expressed in L(tk-) cell membranes
How it was run: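 Competition binding on membranes of Ltk cells expressing human αxβ2γ2 receptors. Radioligand was [3H]Ro 15-1788, or [3H]Ro 15-4513 for α6β2γ2. Ki is the mean of two determinations differing by less than 10%.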

[5] = target: T3, GABA A receptor alpha-2/beta-2/gamma-2 (Homo sapiens, UniProt P18507+P47869+P47870); assay: Binding affinity for human GABA-A receptor alpha-2-beta-2-gamma-2 expressed in L(tk-) cell membranes
T3 sequence (P47870 whole entry): T1 sequence (P47870 whole entry)
T3 sequence (P18507 whole entry): T1 sequence (P18507 whole entry)
T3 sequence (P47869 whole entry): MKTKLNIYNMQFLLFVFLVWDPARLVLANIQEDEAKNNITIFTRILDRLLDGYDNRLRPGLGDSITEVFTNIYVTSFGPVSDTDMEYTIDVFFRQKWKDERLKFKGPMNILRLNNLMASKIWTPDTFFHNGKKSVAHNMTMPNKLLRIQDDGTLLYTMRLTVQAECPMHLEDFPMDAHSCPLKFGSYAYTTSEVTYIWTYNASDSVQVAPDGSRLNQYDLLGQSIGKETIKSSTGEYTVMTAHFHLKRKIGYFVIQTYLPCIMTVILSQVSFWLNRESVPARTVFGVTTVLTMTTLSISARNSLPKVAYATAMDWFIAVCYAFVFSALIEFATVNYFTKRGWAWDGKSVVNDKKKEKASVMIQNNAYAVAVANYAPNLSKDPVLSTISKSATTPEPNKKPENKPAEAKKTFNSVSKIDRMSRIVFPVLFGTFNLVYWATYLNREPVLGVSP

[6] = organism: Homo sapiens; assay: Relative binding affinity for GABA-A receptor alpha-5 over alpha1 subunits
[7] = organism: Mus musculus; assay: Convulsant activity was evaluated; type: functional
How it was run: (§1)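 Adult male NIH/Swiss mice (~30 g) got a single ip injection of graded doses (up to 40 or 80 mg/kg) or vehicle, suspended in 10% diluted Emulphor:90% saline with warming and sonication. They were observed 10 min; tonic/clonic convulsions with loss of righting reflex were scored. CD50 is the dose seizing half the maximal number convulsing, by nonlinear regression.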

[8] = organism: Mus musculus; assay: Dose required for 50% seizure of maximum number of animals; type: functional; how it was run: as §1
[9] = organism: Mus musculus; assay: Convulsant activity was evaluated in mice; type: functional; how it was run: as §1
[10] = organism: Mus musculus; assay: Proconvulsant potency at which 50% of the animals (mice) convulsed 15 min after receiving PTZ.; type: functional; conditions: read-out: PD50
How it was run: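 Mice got a single ip dose of the ligand or vehicle, then PTZ (40 mg/kg ip) 15 min later, and were observed 10 min. N = 5–10 per group. PD50 is the dose at which 50% of animals convulsed, by nonlinear regression.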

[11] = organism: Mus musculus; assay: Anticonvulsant activity against convulsions induced by Compound 9; type: functional
How it was run: (§2)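 Male NIH/Swiss mice (~30 g) given graded ip doses of zolpidem, flumazenil or vehicle in 10% diluted Emulphor:90% saline. 10 min later they were challenged ip with DMCM (7.5 mg/kg) or the convulsant test ligand (20 mg/kg). Convulsions were observed; N = 5–10 per dose. ED50 came from nonlinear regression.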

[12] = organism: Mus musculus; assay: Anticonvulsant activity against convulsions induced by DMCM; type: functional; how it was run: as §2
[13] = target: T4, Gamma-aminobutyric acid receptor subunit alpha-5 (Rattus norvegicus, UniProt P19969); assay: Inhibition of [3H]flunitrazepam binding to alpha-5 GABA-A receptor of rat hippocampal membranes; type: cell membranes, Membrane
T4 sequence (P19969 whole entry): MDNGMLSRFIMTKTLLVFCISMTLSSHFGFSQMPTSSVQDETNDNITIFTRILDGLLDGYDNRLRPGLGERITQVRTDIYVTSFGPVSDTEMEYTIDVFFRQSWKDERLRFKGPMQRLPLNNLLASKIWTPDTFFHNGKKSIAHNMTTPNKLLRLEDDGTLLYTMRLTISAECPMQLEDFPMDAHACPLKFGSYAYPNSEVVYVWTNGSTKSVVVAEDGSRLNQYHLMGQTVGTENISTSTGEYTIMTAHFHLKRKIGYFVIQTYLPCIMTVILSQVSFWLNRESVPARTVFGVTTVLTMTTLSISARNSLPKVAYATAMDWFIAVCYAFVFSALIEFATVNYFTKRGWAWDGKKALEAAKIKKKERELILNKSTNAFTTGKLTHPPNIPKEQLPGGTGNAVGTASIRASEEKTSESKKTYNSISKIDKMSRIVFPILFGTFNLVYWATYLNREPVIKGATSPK
How it was run: (§3)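 Male Sprague–Dawley rat hippocampal or cerebellar membranes, washed in 50 mM Tris-citrate pH 7.4. They were incubated with ~1 nM [3H]flunitrazepam (final) plus NaCl, 120 min at 0–4 °C, then filtered. Nonspecific binding was set with 10 µM Ro 15-1788. IC50 used 8–12 concentrations; hippocampal data were fitted two-site (F test). Four experiments, mean ± SEM.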

[14] = target: GABA-A receptor; anion channel; assay: Inhibition of [3H]flunitrazepam binding to GABA-A receptor of rat cerebral membranes; type: cell membranes, Membrane; how it was run: as §3
[15] = target: T4, Gamma-aminobutyric acid receptor subunit alpha-5; assay: Inhibition of [3H]flunitrazepam binding to high affinity GABA-A receptor of rat hippocampal membranes; type: cell membranes, Membrane; how it was run: as §3
[16] = target: GABA-A receptor; anion channel; assay: (§4) Inhibition of [3H]flunitrazepam binding to low affinity GABA-A receptor of rat hippocampal membranes; type: cell membranes, Membrane; how it was run: as §3
[17] = target: GABA-A receptor; anion channel; assay: as §4; type: cell membranes, Membrane; how it was run: as §3; remark: listed apart in the source
[18] = target: T4, Gamma-aminobutyric acid receptor subunit alpha-5; assay: Inhibition of [3H]flunitrazepam binding to alpha5 GABA-A receptor of rat hippocampal membranes; type: cell membranes, Membrane; how it was run: as §3

SMILES	Ki [1] [nM]	Ki [2] [nM]	Ki [3] [nM]	Ki [4] [nM]	Ki [5] [nM]	Ratio [6]	CD50 [8] [mg/kg]	other results
CCOC(=O)c1ncn2c1CN(C)C(=O)c1cc(C#CC[Si](C)(C)C)ccc1-2	> 300	> 300	> 300	> 300	> 300			
CCc1ccc2c(c1)C(=O)N(C)Cc1c(C(=O)OC(C)(C)C)ncn1-2	14.8	22.9	25.3	1.7	56	8.6		
C#Cc1ccc2c(c1)C(=O)N(C)Cc1c(C(=O)OCC)ncn1-2	28.4	28.8	25.8	0.5	21.4	60	24	Activity [7]: 70%
CN1Cc2c(C(=O)OC(C)(C)C)ncn2-c2ccc(C#C[Si](C)(C)C)cc2C1=O	197	58.6	255	2.61	143	75.5	2.3	Activity [9]: 22%; ED50 [10]: 40 mg/kg
Cc1ccc(-c2nc3ccc(C)cn3c2CC(=O)N(C)C)cc1 [ZOLPIDEM]								ED50 [11]: 7 mg/kg; ED50 [12]: 0.4 mg/kg
CN1Cc2c(C(=O)OC(C)(C)C)ncn2-c2ccc(Br)cc2C1=O	11.4	9.4	9.2	0.5	10.7	24		
CCOC(=O)c1ncn2c1CN(C)C(=O)c1cc(C#C[Si](C)(C)C)ccc1-2		114	198	5	142	24	70.9	Activity [9]: 85%
C#Cc1ccc2c(c1)C(=O)N(C)Cc1c(C(=O)OC(C)(C)C)ncn1-2	26.9	5.1	18.7	0.4	26.3	67.3	5.9	IC50 [13]: 0.33 nM; IC50 [14]: 79.8 nM; IC50 [15]: 0.6 nM; IC50 [16]: 85.6 nM; IC50 [17]: 70.7 nM; IC50 [18]: 67.2 nM; Activity [9]: 80%
CCOC(=O)c1ncn2c1CN(C)C(=O)c1cc(F)ccc1-2 [FLUMAZENIL]								ED50 [11]: 3.8 mg/kg; ED50 [12]: 2.3 mg/kg
CC#Cc1ccc2c(c1)C(=O)N(C)Cc1c(C(=O)OCC)ncn1-2	10.1	> 100	16.5	1.7	22.2	6		
CCOC(=O)c1ncn2c1CN(C)C(=O)c1cc(CC)ccc1-2	20.4	176	26.1	1.5	27	13.8		
CCOC(=O)c1ncn2c1CN(C)C(=O)c1cc(N=[N+]=[N-])ccc1-2 [Ro-154513]				0.26				
